The source made the active and inactive calls. No cut-off for these calls is given here.
Key:
[1] = target: Proprotein convertase subtilisin/kexin type 9 (Homo sapiens) (UniProt Q8NBP7); assay: Binding affinity to biotinylated recombinant human PCSK9 at 0.8 to 1.6 uM incubated for 2 mins followed by further incubation for 10 mins by biolayer interferometry
Procedure, shortened: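 Biolayer interferometry: biotinylated PCSK9 (27 µg/mL) loaded onto a Super Streptavidin biosensor and blocked with biocytin. Compound (0.2–25.6 µM) associated for 2 min, then dissociated for 10 min. Background signal subtracted to remove non-specific binding.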

[2] = target: Mast/stem cell growth factor receptor Kit (Homo sapiens, UniProt P10721); assay: Inhibition of recombinant human N-terminal GST-tagged c-Kit (544 to end residues) expressed in baculovirus infected Sf21 insect cells using FAM-labelled P22 peptide as substrate preincubated for 10 mins followed by substrate addition and measured after 1 hr in presence of ATP by fluorescence assay
Chain of Mast/stem cell growth factor receptor Kit (P10721 whole entry, the tested form may be a part): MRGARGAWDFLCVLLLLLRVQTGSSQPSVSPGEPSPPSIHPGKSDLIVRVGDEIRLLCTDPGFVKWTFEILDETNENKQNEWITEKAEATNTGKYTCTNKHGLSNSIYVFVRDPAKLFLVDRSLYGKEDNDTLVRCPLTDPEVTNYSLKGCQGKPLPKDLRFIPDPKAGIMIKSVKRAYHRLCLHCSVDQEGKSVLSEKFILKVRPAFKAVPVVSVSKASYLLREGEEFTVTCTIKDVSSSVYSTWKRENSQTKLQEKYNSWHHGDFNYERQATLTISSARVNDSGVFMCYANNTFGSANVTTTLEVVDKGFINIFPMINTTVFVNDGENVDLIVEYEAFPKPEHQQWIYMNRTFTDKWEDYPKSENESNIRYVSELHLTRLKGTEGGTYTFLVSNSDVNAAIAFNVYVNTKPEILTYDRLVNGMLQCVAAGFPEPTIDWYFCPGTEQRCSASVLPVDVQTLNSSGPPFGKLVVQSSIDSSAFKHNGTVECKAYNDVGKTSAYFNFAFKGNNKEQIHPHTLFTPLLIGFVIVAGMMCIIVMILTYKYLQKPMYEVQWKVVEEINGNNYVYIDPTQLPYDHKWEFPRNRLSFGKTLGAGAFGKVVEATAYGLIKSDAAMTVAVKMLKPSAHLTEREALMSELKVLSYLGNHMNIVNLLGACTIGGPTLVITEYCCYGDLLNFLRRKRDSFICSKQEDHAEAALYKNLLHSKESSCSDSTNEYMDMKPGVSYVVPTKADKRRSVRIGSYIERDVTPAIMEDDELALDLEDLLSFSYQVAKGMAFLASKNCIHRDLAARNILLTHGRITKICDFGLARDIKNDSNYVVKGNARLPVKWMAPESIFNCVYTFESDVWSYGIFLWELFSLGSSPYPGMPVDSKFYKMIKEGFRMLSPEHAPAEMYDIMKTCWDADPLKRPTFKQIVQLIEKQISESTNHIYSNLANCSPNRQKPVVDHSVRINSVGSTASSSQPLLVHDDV

[3] = target: Tyrosine-protein kinase ABL1 (Homo sapiens, UniProt P00519); assay: Inhibition of recombinant human N-terminal His-tagged Abl (2 to 1130 residues) expressed in baculovirus expression system using FAM-labelled P2 peptide as substrate preincubated for 10 mins followed by substrate addition and measured after 1 hr in presence of ATP by fluorescence assay
Chain of Tyrosine-protein kinase ABL1 (P00519 whole entry, the tested form may be a part): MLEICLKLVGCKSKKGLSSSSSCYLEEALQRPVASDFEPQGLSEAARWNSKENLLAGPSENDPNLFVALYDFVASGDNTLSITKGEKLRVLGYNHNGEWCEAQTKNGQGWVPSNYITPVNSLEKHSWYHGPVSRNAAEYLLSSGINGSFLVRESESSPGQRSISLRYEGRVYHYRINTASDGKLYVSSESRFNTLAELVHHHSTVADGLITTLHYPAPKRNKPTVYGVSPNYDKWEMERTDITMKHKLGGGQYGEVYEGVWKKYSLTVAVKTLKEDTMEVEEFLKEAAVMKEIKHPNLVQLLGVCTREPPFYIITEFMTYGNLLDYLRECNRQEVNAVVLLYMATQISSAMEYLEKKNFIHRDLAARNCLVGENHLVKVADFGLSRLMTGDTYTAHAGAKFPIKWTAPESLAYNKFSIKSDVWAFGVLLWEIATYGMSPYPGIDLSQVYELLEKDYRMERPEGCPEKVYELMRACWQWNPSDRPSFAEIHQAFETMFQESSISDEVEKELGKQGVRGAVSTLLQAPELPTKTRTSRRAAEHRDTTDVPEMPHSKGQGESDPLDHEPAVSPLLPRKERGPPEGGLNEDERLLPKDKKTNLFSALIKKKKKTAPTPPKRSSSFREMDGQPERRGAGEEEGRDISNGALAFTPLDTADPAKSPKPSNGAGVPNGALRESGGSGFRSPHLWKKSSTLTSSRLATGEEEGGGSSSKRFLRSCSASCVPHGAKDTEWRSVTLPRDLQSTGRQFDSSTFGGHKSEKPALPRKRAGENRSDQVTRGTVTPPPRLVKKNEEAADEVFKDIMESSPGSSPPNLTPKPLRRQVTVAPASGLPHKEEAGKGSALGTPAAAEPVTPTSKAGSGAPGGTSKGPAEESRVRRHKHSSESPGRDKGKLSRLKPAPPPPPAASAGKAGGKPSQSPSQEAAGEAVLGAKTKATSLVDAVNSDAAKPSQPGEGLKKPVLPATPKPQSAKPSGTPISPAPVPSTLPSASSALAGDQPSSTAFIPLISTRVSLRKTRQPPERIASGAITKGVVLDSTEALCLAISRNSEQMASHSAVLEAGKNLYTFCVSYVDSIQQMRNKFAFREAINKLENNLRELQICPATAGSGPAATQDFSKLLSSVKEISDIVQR

[4] = system: PCSK9/LDLR (Homo sapiens), Q8NBP7+P01130 [D374Y]; assay: Inhibition of PCSK9 D374Y mutant (unknown origin) and LDLR protein-protein interaction in human PBMC assessed as increase in LDLR expression on lymphocyte surface at 0.1 to 0.4 uM measured after 4 hrs by flow cytometry analysis; assay type: cell-based
Procedure, shortened: (§1)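 PBMCs from healthy donors, frozen and then thawed, plated at 2 × 10^5 per well in RPMI with 10 mM HEPES, 1 mM pyruvate and 0.5% FCS for 2 h at 37 °C. Treated 4 h with or without 600 ng/mL PCSK9-D374Y plus compound. Cells stained 20 min at room temperature with APC-conjugated anti-LDLR; at least 5 × 10^3 gated lymphocytes read by flow cytometry. Values as % of PCSK9-free vehicle; triplicates, t test.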

[5] = system: PCSK9/LDLR (Homo sapiens), Q8NBP7+P01130 [D374Y]; assay: Inhibition of PCSK9 D374Y mutant (unknown origin) and LDLR protein-protein interaction expressed in human PBMCs assessed as increase in LDLR expression on lymphocyte surface at 1 to 10 uM measured after 4 hrs by flow cytometry analysis; procedure, shortened: as §1
[6] = Volume of distribution at steady state in CD1 mouse at 0.4 mg/kg, iv administered as cassette dose measured upto 24 hrs by LC-MS/MS analysis; assay type: ADME, organism-based; details: in vivo, read-out: Vdss
Procedure, shortened: (§2)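 Male CD1 mice (second cassette 28–29 g, 7–8 weeks) given one IV 5-in-1 cassette at 0.4 mg/kg per compound in 5% DMAC/5% Solutol HS15/90% saline. Blood (~20 µL) into K2EDTA from the facial vein at 0.083–24 h, terminal bleed by cardiac puncture under isoflurane. Blood diluted with deionised water, stored at −80 °C, analysed by positive-ESI mass spectrometry.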

[7] = Terminal half life in CD1 mouse at 0.4 mg/kg, iv administered as cassette dose measured upto 24 hrs by LC-MS/MS analysis; assay type: ADME, organism-based; details: in vivo, read-out: beta t1/2 (converted); procedure, shortened: as §2
[8] = AUClast in CD1 mouse at 0.4 mg/kg, iv administered as cassette dose measured upto 24 hrs by LC-MS/MS analysis; assay type: ADME, organism-based; design: time < 24 hr, dose 0.4 mg/kg, route intravenous; details: in vivo; procedure, shortened: as §2
[9] = Tmax in C57BL/6 mouse at 20 mg/kg, po administered as single dose measured upto 24 hrs by LC-MS/MS analysis; assay type: ADME, organism-based; details: in vivo
Procedure, shortened: (§3)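 Male C57BL/6 mice, single dose: IV 5 mg/kg in 85% saline/10% Solutol HS15/5% DMSO; SC 20 mg/kg in same vehicle; PO 20 mg/kg in 1% methylcellulose in water. About 110 µL blood taken into K2EDTA by retro-orbital puncture (terminal bleed by cardiac puncture under isoflurane) at 0.033–24 h. Plasma spun at 2000 g, 5 min, 4 °C, stored near −70 °C; n = 3 per route.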

[10] = Cmax in C57BL/6 mouse at 20 mg/kg, sc administered as single dose measured upto 24 hrs by LC-MS/MS analysis; assay type: ADME, organism-based; design: dose 20 mg/kg, route subcutaneous; details: in vivo; procedure, shortened: as §3
[11] = Cmax in C57BL/6 mouse at 20 mg/kg, po administered as single dose measured upto 24 hrs by LC-MS/MS analysis; assay type: ADME, organism-based; design: dose 20 mg/kg, route oral; details: in vivo; procedure, shortened: as §3
[12] = Terminal half life in C57BL/6 mouse at 20 mg/kg, sc administered as single dose measured upto 24 hrs by LC-MS/MS analysis; assay type: ADME, organism-based; details: in vivo, read-out: beta t1/2 (converted); procedure, shortened: as §3
[13] = system: Mus musculus; assay: Antihyperlipidemic activity in PCSK9 knockout C57BL/6 mouse assessed as decrease in total cholesterol level at 16.4 mg/kg/day, sc administered daily for 14 days and measured on day 15 by colorimetric method; assay type: functional, organism-based
Procedure, shortened: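 Female C57BL/6 wild-type or PCSK9−/− mice (8–16 weeks), acclimatised 7 days, 5 per group, dosed SC daily for 14 days at 3.28 or 16.4 mg/kg/day in 5% DMSO/95% saline, or vehicle alone. Blood taken into EDTA on days 0, 5, 10 and 15; plasma from 2500 g spin, stored at −20 °C. Total cholesterol and triglycerides read by colorimetric kits, PCSK9 by mouse ELISA; unpaired two-tailed t test against vehicle.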

[14] = system: PCSK9/LDLR (Homo sapiens), Q8NBP7+P01130 [D374Y]; assay: Inhibition of PCSK9 D374Y mutant (unknown origin) and LDLR protein-protein interaction in human HepG2 cells assessed as increase in Bodipy FL-labelled LDL uptake preincubated for 16 hrs followed by Bodipy FL-labelled LDL addition and measured after 4 hrs by fluorescence assay; assay type: cell-based
Procedure, shortened: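 HepG2 cells seeded at 2 × 10^5 cells/mL and attached overnight, then incubated 16 h with PCSK9-D374Y (2 μg/mL) plus compound (0.1 or 1 µM). Medium replaced with 10 μg/mL Bodipy FL LDL for 4 h. Cells washed with warm PBS; fluorescence read at ex 485/em 530 nm. Mean ± S.D.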

[15] = target: PCSK9/LDLR (Homo sapiens) (UniProt Q8NBP7+P01130); assay: Inhibition of recombinant human His-tagged PCSK9 interaction with recombinant LDLR AB domain (unknown origin) at higher concentration measured after 3 hrs by horseradish peroxidase-coupled TMB substrate based spectrophotometry relative to control; assay type: protein assay
Chain of PCSK9/LDLR (Homo sapiens) (P01130 22-860 partner limits assumed): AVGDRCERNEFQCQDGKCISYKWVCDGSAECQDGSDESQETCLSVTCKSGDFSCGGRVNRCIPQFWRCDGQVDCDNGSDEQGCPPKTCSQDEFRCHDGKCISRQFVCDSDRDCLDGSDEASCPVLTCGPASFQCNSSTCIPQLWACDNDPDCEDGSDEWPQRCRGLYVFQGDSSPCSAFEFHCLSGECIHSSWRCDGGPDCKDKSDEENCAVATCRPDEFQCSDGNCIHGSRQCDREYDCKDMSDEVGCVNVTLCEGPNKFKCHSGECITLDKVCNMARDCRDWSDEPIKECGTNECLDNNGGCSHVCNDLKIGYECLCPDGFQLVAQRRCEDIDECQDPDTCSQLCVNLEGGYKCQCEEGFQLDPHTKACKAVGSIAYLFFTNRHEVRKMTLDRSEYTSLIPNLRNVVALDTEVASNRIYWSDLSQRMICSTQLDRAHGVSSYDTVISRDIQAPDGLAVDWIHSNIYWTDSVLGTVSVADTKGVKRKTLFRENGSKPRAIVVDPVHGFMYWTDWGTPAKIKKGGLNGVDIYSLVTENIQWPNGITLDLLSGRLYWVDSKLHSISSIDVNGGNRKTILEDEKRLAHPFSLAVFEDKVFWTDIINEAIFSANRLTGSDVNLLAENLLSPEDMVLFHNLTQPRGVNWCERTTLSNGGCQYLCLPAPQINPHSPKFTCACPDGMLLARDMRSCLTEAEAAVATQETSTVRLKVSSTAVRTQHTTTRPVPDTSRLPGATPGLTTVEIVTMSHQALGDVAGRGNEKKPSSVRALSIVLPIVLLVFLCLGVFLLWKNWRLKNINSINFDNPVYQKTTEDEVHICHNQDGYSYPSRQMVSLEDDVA
Chain of PCSK9/LDLR (Homo sapiens) (Q8NBP7 31-152 limits assumed): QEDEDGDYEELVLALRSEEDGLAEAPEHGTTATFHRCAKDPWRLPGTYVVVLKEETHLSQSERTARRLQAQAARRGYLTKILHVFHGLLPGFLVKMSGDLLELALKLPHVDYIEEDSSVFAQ
Chain of PCSK9/LDLR (Homo sapiens) (Q8NBP7 153-692 limits assumed): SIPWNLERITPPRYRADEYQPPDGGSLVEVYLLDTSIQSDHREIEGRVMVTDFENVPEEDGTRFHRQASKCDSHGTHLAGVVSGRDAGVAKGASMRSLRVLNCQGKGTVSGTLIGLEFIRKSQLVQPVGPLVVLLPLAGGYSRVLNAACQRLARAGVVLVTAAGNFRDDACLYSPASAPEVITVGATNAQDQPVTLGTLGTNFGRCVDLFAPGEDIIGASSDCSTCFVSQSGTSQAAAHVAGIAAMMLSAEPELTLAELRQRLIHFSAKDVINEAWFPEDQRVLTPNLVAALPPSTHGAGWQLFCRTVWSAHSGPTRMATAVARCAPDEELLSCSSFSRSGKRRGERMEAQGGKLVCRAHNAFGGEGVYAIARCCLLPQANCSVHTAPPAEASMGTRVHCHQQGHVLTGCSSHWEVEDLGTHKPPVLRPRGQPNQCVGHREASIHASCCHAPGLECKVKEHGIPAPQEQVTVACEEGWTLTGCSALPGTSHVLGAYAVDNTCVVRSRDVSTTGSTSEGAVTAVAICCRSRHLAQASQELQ
Procedure, shortened: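 ELISA plates pre-coated with LDLR-EGF-AB domain. Compounds serially diluted from 10 mM DMSO stocks in reaction buffer, with 7 ng His-tagged human PCSK9 added, 3 h at room temperature with shaking. Binding detected with biotinylated anti-His antibody (1 h), then HRP-streptavidin (20 min), then substrate (15 min); absorbance read at 450/540 nm. IC50 taken from the % inhibition curve.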

[16] = Plasma concentration in C57BL/6 mouse at 20 mg/kg, sc administered as single dose measured after 24 hrs by LC-MS/MS analysis; assay type: ADME, organism-based; procedure, shortened: as §3
[17] = Time at which plasma concentration exceeds in vitro IC50 for inhibition of recombinant human His-tagged PCSK9 interaction with recombinant LDLR AB domain (unknown origin) in C57BL/6 mouse at 20 mg/kg, sc administered as single dose; assay type: organism-based; details: in vivo
[18] = Toxicity in C57BL/6 mouse assessed as change in body weight at 3.28 to 16.4 mg/kg/day, sc administered daily for 14 days; assay type: organism-based; details: in vivo, 336 h

Chain of Proprotein convertase subtilisin/kexin type 9 (Homo sapiens) (Q8NBP7 31-152 limits assumed): as the sequence (Q8NBP7 31-152 limits assumed) above
Chain of Proprotein convertase subtilisin/kexin type 9 (Homo sapiens) (Q8NBP7 153-692 limits assumed): as the sequence (Q8NBP7 153-692 limits assumed) above

Activity [1]: Active
IC50 [2]: > 10 µM
IC50 [3]: > 10 µM
inhibition [4]: inactive
inhibition [5]: Active
Vd [6]: 9.13 L/kg
half-life [7]: 25.7 h
AUC(0-t) at 24 h [8]: 722 ng·h/mL
Tmax [9]: 2 h
Cmax [10]: 2210 ng/mL
Cmax [11]: 52.6 ng/mL
half-life [12]: 5.47 h
inhibition [14]: Dose-dependent effect
Imax [15]: 57%
concentration at 24 h [16]: 93 nM
T>IC50 [17]: >= 16 hr
SMILES: Cc1cn(-c2cc(CN3CCC[C@H](N)C3)cc(NC(=O)c3ccc(C)c(Oc4ccccc4)c3)c2)cn1
Activity [13]: inactive
Activity [18]: Non-Toxic
